# Screening data as filed in PubChem.
# This is a sample that favours compounds with a hit; in the whole collection about 1.8% have one here.
# NPY-Y2 antag: antagonists of human neuropeptide Y receptor Y2; NPY-Y2 expressing cells, antagonist mode; inhibition, % at 2.7 µM; 0.99% of 140,000 active; AID 793; in the data active means inhibition above about 17%;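 further: 0% = vehicle with agonist challenge and 100% = reference antagonist with challenge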
# Target sequence (P49146 whole entry, looked up): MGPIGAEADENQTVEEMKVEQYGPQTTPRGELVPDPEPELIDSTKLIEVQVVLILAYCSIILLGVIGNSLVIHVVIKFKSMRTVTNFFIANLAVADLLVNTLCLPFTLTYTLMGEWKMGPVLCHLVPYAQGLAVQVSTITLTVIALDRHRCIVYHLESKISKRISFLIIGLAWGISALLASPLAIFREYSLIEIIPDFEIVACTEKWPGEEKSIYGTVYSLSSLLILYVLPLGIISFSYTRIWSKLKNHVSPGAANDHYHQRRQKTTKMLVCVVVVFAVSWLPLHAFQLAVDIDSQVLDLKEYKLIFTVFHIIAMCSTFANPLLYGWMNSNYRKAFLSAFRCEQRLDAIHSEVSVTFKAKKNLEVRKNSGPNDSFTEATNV
# NPY1 pot ag: human NPY-Y1 potentiation or agonism, primary screen; P25929; NPY-Y1 expressing cells, potentiator/agonist activation; activation, % at 3.6 µM; 0.37% of 220,000 active; AID 1304; in the data active means activation above about 33%, passing the limit was not always enough;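 further: cells stimulated with NPY at EC10 then isoproterenol at EC100; 0% = low agonist plus stimulus and 100% = saturating agonist plus stimulus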
# Target sequence (P25929 whole entry, looked up): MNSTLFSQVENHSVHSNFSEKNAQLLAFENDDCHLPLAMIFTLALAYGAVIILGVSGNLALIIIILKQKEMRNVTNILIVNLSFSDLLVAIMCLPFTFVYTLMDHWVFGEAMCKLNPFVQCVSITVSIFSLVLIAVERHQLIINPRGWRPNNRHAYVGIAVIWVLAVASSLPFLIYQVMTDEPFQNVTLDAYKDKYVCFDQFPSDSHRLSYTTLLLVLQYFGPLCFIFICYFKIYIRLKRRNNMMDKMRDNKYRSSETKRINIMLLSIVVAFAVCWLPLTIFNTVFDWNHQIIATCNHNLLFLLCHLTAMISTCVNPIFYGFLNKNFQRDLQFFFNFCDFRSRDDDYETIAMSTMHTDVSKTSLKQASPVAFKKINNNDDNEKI
# NPY2 pot ag: potentiators or agonists of human neuropeptide Y receptor Y2. P49146. cells expressing NPY-Y2, potentiator/agonist read-out. activation, % at 3.6 µM. 0.45% of 220,000 active; in the data active means activation above about 27%;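 further: cells stimulated with NPY near EC25 plus isoproterenol at EC100; 0% = vehicle plus submaximal agonist and 100% = vehicle plus saturating agonist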
# NPY Y1 blocker: antagonists of human neuropeptide Y receptor Y1; P25929; HEK293-CNG Y1 cells, membrane potential fluorescence; NPY at EC95, then isoproterenol; inhibition, % at 3.6 µM; 1% of 200,000 active;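 active means inhibition above the campaign mean inhibition of all tested compounds plus 3 SD, cut at about 20% in these data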;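 further: 0% = DMSO wells given NPY plus isoproterenol and 100% = isoproterenol alone without NPY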
#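 Test system: HEK293 cells co-expressing NPY Y1 receptor and cyclic-nucleotide gated channel; Also added: NPY (25 nM), isoproterenol (1 µM), Ro 20-1724 (25 µM); Compound dosing: one concentration, 3.6 µM, in 0.4% DMSO; Timing: dye 3 h, compound 60 min room temperature, stimulation 45 min; Technique: Membrane-potential fluorescent dye readout.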
# NPY1 antag conf: human NPY-Y1 antagonism, confirmation; shares compounds with NPY Y1 blocker; HEK293-CNG NPY-Y1, membrane potential fluorescence, cAMP; NPY challenge against isoproterenol-raised cAMP; inhibition, % at 3.6 µM; 21% of 1,200 active; AID 1254; in the data active means inhibition above about 20%;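 further: 0% = vehicle with agonist plus stimulus and 100% = stimulus alone without agonist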
# NPY2 antag ctr: antagonizes human NPY-Y2, counter-screen to NPY-Y1 antagonists; HEK293 NPY-Y2 CNG membrane potential fluorescence, antagonism; cells given NPY, then isoproterenol; inhibition, % at 3.6 µM; 28% of 1,200 active; shares compounds with NPY Y1 blocker; in the data active means inhibition above about 17%;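 further: 0% = DMSO with agonist challenge and 100% = reference antagonist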
# NPY-Y1 confirm: human NPY-Y1 potentiation or agonism, confirmation | shares compounds with NPY1 pot ag | cell-based NPY-Y1 potentiator/agonist assay | activation, % at 3.6 µM | 20% of 280 active | AID 1546;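 further: cells challenged with NPY at its EC10 plus isoproterenol stimulus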
# NPY-Y2 counter: potentiates or activates NPY-Y2, counter-screen for NPY-Y1 hits | HEK293-CNG cells, membrane-potential fluorescence (FLIPR), 1536-well | activation, % at 3.6 µM | AID 1649 | shares compounds with NPY1 pot ag | 20% of 280 active; in the data active means activation above about 33%
# NPY-Y1 agonist: activates human NPY-Y1, counter-screen for NPY-Y1 potentiators; shares compounds with NPY1 pot ag; HEK293 Y1-CNGC, membrane potential fluorescence, agonist mode; activation, % at 3.6 µM; 50% of 280 active; AID 1697;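 active means percent activation above the mean of DMSO-only control wells plus 3 SD of those wells, cut at about 18% in these data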;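 further: cells challenged with isoproterenol plus Ro 20-1724 with no NPY in test wells; Y1 agonism lowers isoproterenol-driven cAMP and reduces probe fluorescence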
# NPY-Y2 agonist: activates human NPY-Y2, counter-screen for NPY-Y1 hits; activation, % at 3.6 µM; AID 1698; 67% of 280 active; shares compounds with NPY1 pot ag; HEK293 Y2-CNGC, membrane potential fluorescence, agonist mode;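 active means activation above the solvent-only control wells' mean plus 3 SD, cut at about 11% in these data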;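 further: 0% = DMSO with isoproterenol and 100% = 40 nM NPY maximal response; agonism lowers cAMP so well fluorescence drops in active wells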
# CNGC counter: counter-screen for NPY-Y1 potentiators or agonists: CNG channel inhibitors; shares compounds with NPY1 pot ag; HEK293-CNG parental, isoproterenol cAMP, membrane potential fluorescence; inhibition, % at 3.6 µM; 42% of 280 active;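 active means inhibition above the mean of stimulated solvent-only control wells plus 3 SD, cut at about 22% in these data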;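 further: 0% = isoproterenol-stimulated DMSO wells and 100% = unstimulated DMSO wells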
# NPY-Y2 pot conf: human NPY-Y2 potentiation or agonism, confirmation. 20% of 450 active. activation, % at 3.6 µM. shares compounds with NPY2 pot ag. cell-based NPY-Y2 potentiator/agonist assay; in the data active means activation above about 33%
# NPY-Y1 potentiator: counter-screen for NPY-Y2 potentiators or agonists: NPY-Y1 potentiators or agonists; shares compounds with NPY2 pot ag; Y1 HEK293-CNG cells, membrane potential fluorescence; activation, % at 3.6 µM; 20% of 450 active;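 further: cells stimulated with submaximal NPY then isoproterenol with phosphodiesterase inhibitor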
# NPY-Y1 agonist 2: activates human NPY-Y1, counter-screen for NPY-Y2 potentiators; shares compounds with NPY2 pot ag; HEK293 Y1-CNGC, membrane potential fluorescence, agonism; activation, % at 3.6 µM; 37% of 450 active; AID 1702;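 active means activation above the mean of DMSO-only control wells plus 3 SD, cut at about 18% in these data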;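 further: cells stimulated with 1 µM isoproterenol plus the PDE inhibitor Ro 20-1724; 0% = isoproterenol with DMSO and no NPY and 100% = 40 nM NPY; Y1 agonists lower the membrane potential dye signal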
# CNGC inhibitor: blocks CNG channel activity, counter-screen for NPY-Y2 potentiators; inhibition, % at 3.6 µM; 32% of 450 active; shares compounds with NPY2 pot ag; HEK293-CNG parental, isoproterenol cAMP, membrane potential fluorescence; AID 1703;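 active means inhibition above the control-well mean plus 3 SD of those wells, cut at about 22% in these data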;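 further: 0% = DMSO with isoproterenol and 100% = DMSO without isoproterenol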
# Y2 agonist ctr: NPY-Y2 agonism, counter-screen for Y2 potentiators; shares compounds with NPY2 pot ag; HEK293 Y2/CNGC cells, membrane potential fluorescence, agonist mode; activation, % at 3.6 µM; 56% of 450 active; AID 1710;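 active means activation above the mean of solvent-only control wells plus 3 SD, cut at about 10% in these data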;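 further: cells stimulated by isoproterenol with no NPY added so direct agonism is tested; 0% = DMSO with isoproterenol alone and 100% = NPY at EC100 plus isoproterenol; agonism lowers probe fluorescence through less cAMP and CNG channel opening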
# Active calls of the source: *; nt = no result shown. Unless noted, no stated cut-off is given here; in the data, active means activation above about 45%; inactive means the rest.
SMILES,NPY-Y2 antag,NPY1 pot ag,NPY2 pot ag,NPY Y1 blocker,NPY1 antag conf,NPY2 antag ctr,others
CCOc1cc(C2NCc3ccccc3-n3cccc32)ccc1O (stereo not given),8,-16,0,22*,8,6,
Clc1cccc(N2CCNCC2)c1Cl,4,1,32*,8,nt,nt,NPY-Y2 pot conf=14;NPY-Y1 potentiator=15;NPY-Y1 agonist 2=9;CNGC inhibitor=11;Y2 agonist ctr=8
O=C(Nc1ccc(Cl)cc1C(=O)c1ccccc1)c1ccc(Br)o1,9,-11,-8,-1,nt,nt,
CN(C)c1ccc(-[n+]2c(-c3ccccc3)cc(-c3ccccc3)cc2-c2ccccc2)cc1,nt,34,51*,50*,35*,18*,NPY-Y2 pot conf=6;NPY-Y1 potentiator=-5;NPY-Y1 agonist 2=-13;CNGC inhibitor=-22;Y2 agonist ctr=12*
COc1cc(C(CN)CC(=O)O)ccc1O (stereo not given),nt,-5,-32,nt,nt,nt,
CP(=O)(O)CN1CCCCC1,nt,9,-6,-2,nt,nt,
O=P(Oc1ccccc1)(Oc1ccccc1)c1ccccc1,nt,14,-2,nt,nt,nt,
CCN(CC)c1ccc(/C=C2/C(=O)NC(=O)N(CC3CCCO3)C2=O)cc1 (stereo not given),-2,-3,-2,-3,nt,nt,
CCC1(CCCC(=O)c2ccc(F)cc2)C(=O)NC(=S)NC1=O,1,-5,1,-2,nt,nt,
CN(CC1COc2ccccc2O1)c1nc(-c2cccnc2)nc2ccccc12 (stereo not given),14,-9,-26,22*,11,14,
Fc1ccccc1CNC1CN2CCC1CC2 (stereo not given),nt,11,-4,9,nt,nt,
Cn1c(O)c(C(c2ccccn2)c2c(O)n(C)c(=S)[nH]c2=O)c(=O)[nH]c1=S,-1,21,-5,4,nt,nt,
CC1=NN(Cc2c[nH]c3ccccc23)C(C)(C)C1,nt,11,-5,1,nt,nt,
Cc1ccccc1C(O)(Cc1ccccc1)C1CN2CCC1CC2 (stereo not given),11,-26,-7,21*,5,9,
COc1ccc2ccc(O)c(CN3CC=C(c4ccccc4)CC3)c2c1,nt,-26,-19,23*,15,24*,
CCOC(=O)C1(CCc2ccccc2)CCN(C2CCSCC2)CC1,nt,-22,-14,23*,11,10,
CN(C)C(Cc1ccccc1)C(=O)c1ccc(-c2ccccc2)cc1 (stereo not given),12,-34,-20,27*,10,13,
Cc1nc(CCl)cc(=O)[nH]1,nt,-12,2,-2,nt,nt,
N#Cc1cc(F)c(N2CCNCC2)cc1Cl,2,-18,-13,2,nt,nt,
CCCCOP(=O)(CN1CCOCC1)OCCCC,-3,26,16,0,nt,nt,
COc1ccc2c(CN3CC=C(c4ccccc4)CC3)cc(=O)oc2c1,nt,-12,-9,3,nt,nt,
Cc1cc(NCCN)nc2ccccc12,12,-31,-20,21*,13,16,
COc1cccc(NP(=O)(Oc2ccccc2)Oc2ccccc2)c1,5,-4,-5,22*,6,8,
c1ccc(-c2[nH]c(-c3ccccc3)[n+](CC3CO3)c2-c2ccccc2)cc1 (stereo not given),10,1,-9,4,nt,nt,
O=c1c2cc(Br)ccc2[nH]c(=S)n1-c1ccccc1,nt,-7,0,-4,nt,nt,
SMILES,NPY-Y2 antag,NPY1 pot ag,NPY2 pot ag,NPY Y1 blocker,NPY1 antag conf,NPY2 antag ctr,others
CC(C)(O)[C@H]1O[C@H]2CC[C@@]3(C)[C@@](O)(CC[C@H]4Cc5c([nH]c6ccccc56)[C@@]43C)C2=CC1=O,nt,43*,24,-14,nt,nt,NPY-Y1 confirm=49*;NPY-Y2 counter=41*;NPY-Y1 agonist=53*;NPY-Y2 agonist=43*;CNGC counter=44*
Cc1ccsc1C(=O)C1CCCN(Cc2cccn2-c2ccccn2)C1 (stereo not given),nt,-36,-35,29*,21*,24*,
COc1cccc(C(=O)C2CCCN(Cc3ccc4nonc4c3)C2)c1 (stereo not given),nt,-8,-18,29*,9,6,
O=c1[nH]c(=O)n(-c2cccc3ccccc23)c(O)c1/C=N/N1CCCCC1c1cccnc1 (stereo not given),10,-8,-2,25*,3,4,
COc1ccc(O)c2c(=O)c3c(OC)cc4c(c3oc12)C1C=COC1O4 (stereo not given),nt,56*,23,nt,nt,nt,NPY-Y1 confirm=73*;NPY-Y2 counter=63*;NPY-Y1 agonist=69*;NPY-Y2 agonist=64*;CNGC counter=67*
CCOC(=O)c1c(-n2c(C)cc(C=C3C(=O)NC(=O)NC3=O)c2C)sc2c1CCCC2,2,39*,10,-13,nt,nt,NPY-Y1 confirm=93*;NPY-Y2 counter=73*;NPY-Y1 agonist=77*;NPY-Y2 agonist=68*;CNGC counter=28*
O=C1NC(=O)N(CC2CCCO2)C(=O)/C1=C/c1cccs1 (stereo not given),nt,14,41*,nt,nt,nt,NPY-Y2 pot conf=2;NPY-Y1 potentiator=13;NPY-Y1 agonist 2=3;CNGC inhibitor=2;Y2 agonist ctr=3
CN1CCC(N(C)c2nc(-c3ccc([N+](=O)[O-])cc3)nc3ccccc23)CC1,1,25,11,1,nt,nt,
